Sampled rows, rich in hits. Any-hit rate of the full collection: about 1.7%.
m5-HT2A agonist: mouse Htr2a agonists via beta-arrestin recruitment, primary screen, cell-based, luminescence; 5-hydroxytryptamine receptor 2A (Mus musculus), P35363; CHO-K1 mHTR2A beta-arrestin complementation; percent of 30 µM serotonin response; activation, % at 7.6 µM; hit rate 0.66% among 360,000; AID 624169, 2012;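 active means activation above a run cutoff, the mean activation of all tested compounds plus 3 SD, cut at about 14% in these data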;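 further: 0% = plate median of compound wells and 100% = 30 µM serotonin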
T cell HTS: modulators of CD8 T cell-vesicle binding, primary screen, mouse 2C CD8+ T cells, flow cytometry; response (vesicle binding), % at 7 µM; AID 2052, 2009; hit rate 0.068% among 330,000; 2C CD8+ T cell-vesicle binding; stronger effect = lower value;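 active means response, share of CD8 T cells binding vesicles, and their 90th percentile fluorescence all below set limits, cut at about 80% in these data, passing the limit was not always enough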;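 further: values below 100% mean blocked vesicle binding to the CD8+ T cells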
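Test system: purified 2C TCR transgenic mouse naive CD8+ T cells. Probe or stimulus: QL9-peptide-loaded Drosophila micro-vesicles bearing Ld, ICAM-1 and B7-1. Incubation: binding step 1.5 h, 37 °C, antibody labelling 20 min, ice. Measured by: flow cytometry of vesicle-bound cells.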
PP5 inh: PP5 phosphatase inhibitors, primary screen, biochemical, fluorescence. purified PP5c, OMFP substrate fluorescence. hit rate 0.18% among 320,000. inhibition, % at 6.7 µM;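 active means inhibition above the campaign's mean inhibition across all tested compounds plus 3 SD, cut at about 9.5% in these data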;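 further: 0% = DMSO only and 100% = 100 µM cantharidin control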
JMJD2C inh: inhibitors of GASC-1 histone demethylase, primary screen, biochemical, fluorescence, DELFIA europium | hit rate 0.069% among 330,000 | GST-JMJD2C(1-420) H3K9me3 demethylation | inhibition, % at 2.35 µM | Lysine-specific demethylase 4C (Homo sapiens), Q9H3R0;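 active means more than half of a compound's replicate wells show inhibition beyond 50%, single wells judged on their own value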;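 further: signal counts dimethyl H3K9 product captured on neutravidin plate; 0% = median of DMSO wells and 100% = 0.3 times that DMSO median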
PP1 counter: PP1-alpha phosphatase inhibitors, primary screen, counter-screen for PP5 inhibitor project, biochemical, fluorescence, OMFP substrate, single point. Serine/threonine-protein phosphatase PP1-alpha catalytic subunit (Homo sapiens), P62136. purified PP1alpha. inhibition, % at 6.7 µM. hit rate 0.9% among 320,000. AID 2235, 2010;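 active means inhibition above the mean inhibition of all tested compounds plus 3 SD, computed separately for each screening campaign, cut at about 15% in these data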
Target sequence (P62136 whole entry, looked up): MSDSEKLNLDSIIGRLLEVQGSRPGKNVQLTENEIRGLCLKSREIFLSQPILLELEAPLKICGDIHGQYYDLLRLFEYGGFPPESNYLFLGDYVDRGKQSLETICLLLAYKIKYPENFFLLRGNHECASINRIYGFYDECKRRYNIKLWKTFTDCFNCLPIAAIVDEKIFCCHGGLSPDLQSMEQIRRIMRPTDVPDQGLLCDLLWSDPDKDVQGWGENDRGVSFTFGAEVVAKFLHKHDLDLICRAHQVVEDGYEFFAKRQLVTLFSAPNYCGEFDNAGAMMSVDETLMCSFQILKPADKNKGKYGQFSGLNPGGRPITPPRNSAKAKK
PP1 confirm: PP1 phosphatase inhibitors, confirmation, biochemical, fluorescence, OMFP substrate, triplicate. shares compounds with PP1 counter. hit rate 52% among 1,900. inhibition, % at 6.7 µM. AID 2358, 2010. purified PP1alpha;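 active means mean PP1 inhibition above a set limit taken from the earlier primary screen, cut at about 15% in these data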
PP5 counter: PP5 phosphatase inhibition by PP1 hits, confirmation, counter-screen for PP1 inhibitor project, biochemical, fluorescence, triplicate; shares compounds with PP1 counter; purified PP5c, OMFP fluorescence; inhibition, % at 6.7 µM; hit rate 4% among 1,900; AID 2360, 2010;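 active means mean PP5 inhibition over triplicate wells above about 9.5% taken from the earlier PP1 screen, limit read from the data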
An asterisk follows results filed as active; i = inactive; / = no result shown.

SMILES	m5-HT2A agonist	T cell HTS	PP5 inh	JMJD2C inh	PP1 counter	PP1 confirm	PP5 counter
CCn1c(=O)c(C(=O)NNC(=O)c2ccccc2Br)c(O)c2ccccc21	4.9	196.9	-0.6	2.8	21.8*	11.6	-4.0
c1ccc(-c2nccc(-c3ccc(-n4cnc5ccccc54)cc3)n2)cc1	3.4	159.5	2.8	5.7	18.1*	24.5*	-0.2
COc1ccc(OC)c(/C=C/C(=O)OCC(=O)Nc2nnc(-c3ccccc3)o2)c1	0.3	399.6	0.9	4.2	32.7*	28.1*	-1.6
COc1ccc(NC(=O)c2cc(-c3ccco3)nc3ccccc23)cc1S(=O)(=O)N1CCOCC1	0.9	705.1	1.8	-7.8	44.7*	8.7	-4.4
CCCCCCCCCCCCCCCC[n+]1ccc(C(N)=O)cc1	-3.1	269.0	5.3	/	41.4*	25.3*	-0.5
COc1ccccc1-c1cc(-c2ccccc2)nc(SC(C(N)=O)c2ccccc2)c1C#N (configuration not stated)	2.1	289.1	2.1	0.2	18.9*	26.6*	-6.0
COc1ccc(/C=N\NC(=O)c2cc(O)c(O)c(O)c2)cc1COc1ccc(C(=O)OCC(C)C)cc1	-1.0	3.9	7.0	-49.6	26.8*	25.3*	0.1
Oc1c(C=Nc2ccc(Cl)cn2)sc2ccccc12	0.3	241.2	-1.1	-0.8	-3.5	/	/
CCOc1ccc(CCNC(=O)CN2CCN(Cc3ccccc3F)C2=O)cc1OCC	3.9	451.1	0.2	27.9	-3.8	/	/
O=C(NCCCN1CCOCC1)c1ccc2c(c1)N(Cc1c(F)cccc1Cl)C(=O)c1ccccc1S2	-4.2	173.9	3.0	-2.9	0.9	/	/
COc1ccc(N=Nc2ccc(O)c3ncccc23)cc1	-4.8	291.6	2.0	-1.7	27.2*	26.1*	-1.5
Cc1ccc(S(=O)(=O)N2[C@@H](c3ccc(Cl)cc3)C(C(=O)O)=CC[C@H]2c2ccc(Cl)cc2)cc1	-3.7	857.8	5.2	0.8	21.5*	12.1	0.2
Cc1cc(=O)[nH]c(NN=Cc2c(Cl)cccc2Cl)n1	-4.7	/	/	/	/	/	/
O=C1/C(=C/c2ccco2)CCc2ccccc21	-1.4	967.1	1.1	13.3	-0.4	/	/
CCOc1cc(/C=C(\C#N)C(=O)Nc2ccc(S(N)(=O)=O)cc2)ccc1OCCN1CCOCC1	-2.8	139.1	-0.3	14.6	-4.2	/	/
Cc1ccc(S(=O)(=O)N2[C@@H](c3cccc(Cl)c3)C(C(=O)O)=CC[C@H]2c2ccc(C(C)C)cc2)cc1	-0.6	309.9	2.2	-183.3	29.0*	21.0*	2.0
COc1ccc(/C=C/c2nnc(NC(=O)COc3ccc(C)cc3)s2)cc1	2.2	426.1	-4.2	-5.6	17.7*	6.5	-5.5
CN(C)c1ccc(NC(=O)C(=O)C2C(=O)Nc3ccccc32)cc1 (configuration not stated)	2.6	120.6	0.5	-2.3	20.8*	1.1	-0.9
NC(=O)CC(NC(=O)Cc1ccc(Br)cc1)c1ccc(NCCc2cccc(F)c2)c([N+](=O)[O-])c1 (configuration not stated)	-2.8	765.9	1.5	-0.4	18.5*	23.3*	-4.3
Cc1c(C(=O)NCc2ccc3c(c2)OCCO3)sc(=O)n1Cc1cccc(C(F)(F)F)c1	-3.4	/	/	/	/	/	/
c1ccc(CN2CCN(CCCNc3ccc4nnc(-c5ccccc5)n4n3)CC2)cc1	-2.3	334.4	-0.4	1.7	0.5	/	/
CCc1nnc(NC(=O)c2ccc(S(=O)(=O)N3CCCc4ccccc43)cc2)o1	-5.5	743.9	0.8	10.7	35.2*	28.1*	2.1
COc1ccc(O)c(/C=N/Nc2nc(Nc3ccccc3)nc(-n3nc(C)cc3C)n2)c1	-22.1	178.7	5.0	11.6	21.3*	25.2*	5.0
CCc1ccccc1NC(=O)c1ccc([N+](=O)[O-])s1	-4.5	221.7	-0.9	-17.3	-1.1	/	/
CC(C)CN1C(=O)c2ccc(NC(=O)c3cccs3)cc2C1=O	-3.7	272.1	0.4	14.6	6.3	/	/
SMILES	m5-HT2A agonist	T cell HTS	PP5 inh	JMJD2C inh	PP1 counter	PP1 confirm	PP5 counter
N#C/C(=C/c1cn(-c2ccccc2)nc1-c1cccc(OCc2ccc(F)cc2)c1)C(=O)NCCCn1ccnc1	-7.5	128.5	5.1	3.2	22.4*	8.0	-2.6
COc1cccc(/C=C/c2ccc3cccc(O)c3n2)c1OC	-13.8	822.1	-0.2	6.5	20.0*	16.8*	-4.2
O=C1/C(=C\c2cccnc2)Sc2ccccc21	-3.1	198.6	2.8	-6.5	18.9*	16.4*	-3.2
CCOC(=O)CSc1nc(-c2ccccn2)ncc1OC	3.0	422.5	-0.5	5.7	5.7	/	/
COc1cccc(/C=N/NC(=O)c2[nH]c(C)c(C(=O)N/N=C/c3cccc(OC)c3O)c2C)c1O	4.0	426.1	3.3	0.9	24.7*	28.2*	-2.5
CC(Oc1ccc(Br)cc1)C(=O)Nc1nc(-c2ccccn2)cs1 (configuration not stated)	-17.2	539.9	5.5	-6.3	31.0*	32.2*	-2.1
CC1CCN(S(=O)(=O)c2ccc(NC(=O)C3CSC4(C)CCC(=O)N34)cc2)CC1 (configuration not stated)	4.3	138.3	-1.4	2.9	-1.0	/	/
COc1cc(/C=C/c2ccc3c(Br)cc(Br)c(O)c3n2)ccc1O	-5.1	103.9	-1.5	3.1	4.7	/	/
CCn1nc(C(=O)Nc2nc(-c3ccccn3)cs2)c2ccccc2c1=O	9.8	403.1	4.4	-6.0	1.4	/	/
Cc1c(CCOC(=O)C23CC4CC(CC(C)(C4)C2)C3)sc[n+]1CC(=O)c1ccccc1	-7.9	168.9	0.3	5.9	20.4*	-6.9	-4.7
CNC(=O)c1ccsc1NC(=O)c1ccc(S(=O)(=O)N2CCCc3ccccc32)cc1	-2.4	i	2.6	12.9	6.2	/	/
CCCCCCCCCCCCCCCC[n+]1cccc(C(=O)N(CC)CC)c1	1.8	390.3	5.5	20.1	30.6*	-6.1	4.3
CC(C)n1nnnc1C1c2ccccc2C(=O)N1CCc1c[nH]c2ccccc12 (configuration not stated)	-0.4	/	/	/	/	/	/
